Assay outcomes (PubChem BioAssay)
ATG4B inh: ATG4B protease inhibitors, primary screen, biochemical, fluorescence, uHTS; ATG4B cleavage of LC3-PLA2, NBD-HPC fluorescence, 1 h; Cysteine protease ATG4B (Homo sapiens), Q9Y4P1; AID 504462, 2011; inhibition, % at 8.33 µM; 0.51% of 340,000 active; in the data active means inhibition above about 40%
Target sequence (Q9Y4P1 whole entry, looked up): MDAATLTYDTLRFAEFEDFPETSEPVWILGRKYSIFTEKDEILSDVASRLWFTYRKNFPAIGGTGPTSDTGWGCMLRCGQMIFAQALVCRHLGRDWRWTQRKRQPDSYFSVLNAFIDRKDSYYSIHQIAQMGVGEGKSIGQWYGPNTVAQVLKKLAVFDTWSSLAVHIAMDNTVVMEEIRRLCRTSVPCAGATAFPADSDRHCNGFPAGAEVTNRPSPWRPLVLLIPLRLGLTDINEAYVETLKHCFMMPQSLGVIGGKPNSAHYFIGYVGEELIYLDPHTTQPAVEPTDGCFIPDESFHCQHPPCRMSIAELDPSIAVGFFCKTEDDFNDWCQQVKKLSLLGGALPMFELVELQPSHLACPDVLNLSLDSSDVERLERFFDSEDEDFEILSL
CAL PDZ FP-1: CAL PDZ peptide-binding inhibitors, primary screen, biochemical, fluorescence polarization, Cer-tagged CAL PDZ, HTS | Golgi-associated PDZ and coiled-coil motif-containing protein (Homo sapiens), Q9HD26 | purified CAL PDZ, TMR-peptide fluorescence polarization, 1 h | inhibition, % at 20 µM | 0.02% of 330,000 active | AID 504414, 2011;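 active means highest replicate inhibition of at least 40%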
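Test system: tagged CAL PDZ domain / Buffer or medium: sodium phosphate/NaCl buffer pH 7.4 with TCEP, IgG, Thesit / Reagent: TMR-labelled reporter peptide T*-PRC34 bound in PDZ groove / Compound dosing: single point, 20 µM / Schedule: 1 h incubation at room temperature before polarization reading / Technique: fluorescence polarization (mP) / Benchmarks: unlabelled peptide, DMSO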
SR-BI DiI-HDL act: activators of SR-BI mediated DiI-HDL uptake, primary screen, ldlA[mSR-BI] CHO cells, DiI fluorescence; 3 h; 100 = double the neutral-control signal; activation, % at 12.5 µM; 0.096% of 320,000 active; AID 504775, 2011;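 active means mean replicate activation of at least 60% and every replicate at or above 60%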
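Test system: SR-BI-overexpressing, LDLR-lacking CHO cells; Also added: labelled HDL, 10 µg/mL; Measured by: bottom-read cell fluorescence after medium removal, ex 550/em 595 nm; Timing: 3 h uptake period with compound, 37 °C; Buffer or medium: F12, 0.5% BSA, 25 mM HEPES; Doses: single compound concentration, delivered by pin transfer.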
CAL PDZ FP-2: untagged CAL PDZ binding inhibitors, primary screen, biochemical, fluorescence polarization, HTS. Golgi-associated PDZ and coiled-coil motif-containing protein (Homo sapiens), Q9HD26. purified CAL PDZ, TMR-peptide fluorescence polarization, 1 h. inhibition, % at 24.9 µM. 0.92% of 300,000 active. AID 602252, 2012;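 active means mean inhibition of at least 30% with at least half of replicates also reaching 30%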
SR-BI HDL uptake: inhibitors of SR-BI mediated HDL lipid uptake, primary screen, ldlA[mSR-BI] cells, fluorescence, single point | ldlA[mSR-BI] CHO cells, DiI-HDL uptake fluorescence, 3 h | 0.96% of 320,000 active | inhibition, % at 12.5 µM;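 active means mean replicate inhibition of at least 70% and a set share of replicates each scoring 70 or more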
Of the large screens only hits and unclear results are named; the others gave an inactive call. An excerpt weighted towards active compounds, which were near 2.3% of everything screened.

COc1cc(OC)c(NC(=O)c2cc3ccccc3cc2O)cc1Cl	SR-BI HDL uptake 93.9
COC(=O)c1c(N2C(=O)[C@H]3[C@@H](C2=O)[C@]2(C(=O)Nc4c(C)cc(C)cc42)N2CCC[C@@H]32)sc(C)c1C	CAL PDZ FP-2 65.5
CCOc1cc(C=NN=C2c3ccccc3-c3ccccc32)ccc1O	SR-BI HDL uptake 76.1
COc1ccc(CC(=O)Nc2ccc(F)c(S(=O)(=O)N3CCOCC3)c2)cc1	none (no result: CAL PDZ FP-2)
CC(=O)c1ccc(OCC(O)CN2CCN(S(=O)(=O)c3c(C)c(C)cc(C)c3C)CC2)cc1 (stereo not given)	SR-BI HDL uptake 86
CCCC(=O)Nc1sc(C)c(C)c1C(=O)Nc1cccc(C)c1	SR-BI HDL uptake 72
C/C(CC(=O)Nc1ccccc1C)=N\NC(=O)Cc1csc(N)n1	CAL PDZ FP-2 44.0
COc1cc(/C=N/Nc2ccc(Cl)c(C(=O)O)c2)ccc1OC(=O)c1ccccc1F	CAL PDZ FP-2 42
COc1ccc(OC)c(Nc2nc(-c3sc(NC(=O)C(C)(C)C)nc3C)cs2)c1	SR-BI HDL uptake 81
COc1c(C(=O)Nc2ccc3[nH]c(=O)[nH]c3c2)cc2ccccc2c1Br	SR-BI HDL uptake 78
CN(Cc1cnccn1)Cc1nc(Cc2ccccc2F)no1	CAL PDZ FP-2 56
Cc1cc(N2CCCCC2)n2nc(C)c(-c3ccccc3)c2n1	none
COc1ccccc1N(C)S(=O)(=O)c1ccc(C(=O)NNC(=O)c2ccccc2O)cc1	SR-BI HDL uptake 126
COc1cccc(C(C(=O)NC2CCCCC2)N(C(=O)c2csnn2)C2CC2)c1 (stereo not given)	none
Cc1ccc(C(=O)NC2CCCCC2)cc1S(=O)(=O)N1CCCC1	none
CN(C)c1ccc(C=c2c3cc([N+](=O)[O-])ccc3n3c2cc(-c2ccccc2)[n+]3C)cc1	SR-BI HDL uptake 84.1
O=C(N/N=C/c1ccc(OC(F)F)cc1)c1ccc(CSc2nc3ccccc3[nH]2)cc1	SR-BI HDL uptake 82
CC1(C)C/C(=N\NC(=S)Nc2ccccc2F)c2cc(O)ccc2O1	none
COc1ccc(-c2csc(NC(=O)CCn3cnc4ccccc4c3=O)n2)cc1OC	SR-BI HDL uptake 75.3
Cc1ccc(N2CCN(S(=O)(=O)c3c(C)noc3C)CC2C)cc1 (stereo not given)	none
COc1ccc(-c2csc(NC(=O)[C@H](C)N3C(=O)C4CC=CCC4C3=O)n2)cc1OC (stereo not given in full)	SR-BI HDL uptake 71.0 (no result: CAL PDZ FP-2)
O=C(N/N=C/c1ccc2c(c1)OCO2)c1ccc(COc2cccc3cccnc23)cc1	SR-BI HDL uptake 76 (no result: CAL PDZ FP-2)
Cc1ccc(C(=O)Nc2cccc(-c3ccc(N4CCOCC4)nn3)c2)cc1	none
CC(=O)c1ccccc1C(=O)N(C)C1CCCN(Cc2ccccc2F)C1 (stereo not given)	none (no result: CAL PDZ FP-2)
CCOC(=O)c1c(C)[nH]c(C(=O)COC(=O)c2ccc(F)c(S(=O)(=O)N3CCOCC3)c2)c1C	SR-BI HDL uptake 74
CC(NC(=O)CN1CCN(C(=O)c2cccs2)CC1)c1ccc(F)cc1F (stereo not given)	none
Cc1cnc(C)c(N2CCN(Cc3nc(-c4ccccc4)no3)CC2)n1	none (no result: SR-BI DiI-HDL act, SR-BI HDL uptake)
O=C(Nc1cccc(C(=O)N2CCOCC2)c1)c1ccccc1	none (no result: SR-BI DiI-HDL act)
O=C(NCC1CCCCC1)c1cccnc1	CAL PDZ FP-2 43.4
CCc1ccccc1OCC(=O)Nc1ccc(F)c(S(=O)(=O)N2CCOCC2)c1	CAL PDZ FP-2 31
Cc1ccccc1OCc1nc2ccccc2[nH]1	CAL PDZ FP-2 40.5
COc1ccc(C(=O)Nc2cc(C)on2)cc1S(=O)(=O)N1CC(c2ccccc2)CC1=O (stereo not given)	none
CN(C)C(=O)c1ccc(NC(=O)c2ccc(-c3ccc(Cl)cc3)o2)cc1	CAL PDZ FP-2 62
COc1ccc(Cl)cc1Nc1nc(-c2sc(NC(=O)C(C)(C)C)nc2C)cs1	none
CCc1ccc2c(c1)C(=O)c1ccccc1C2=O	none
CC1=C(C#N)C(=O)N(C)C(C)(C)C1	SR-BI DiI-HDL act 140
